Results collected from several papers.
Lines come from different studies, so protocols differ.
Cell line: HCT-116
Read-out: cell growth or viability

CCN(CC)CCOc1cc2cc3c(cc2c2nc(OC)c4cc(OC)c(OC)cc4c12)OCO3 — GI50 (MTT; 72 h): ≥ 100000 nM
Cc1cc(C)n(C(=S)[S][Au][PH](CCCCCC[PH]([Au][S]C(=S)n2nc(C)cc2C)(c2ccccc2)c2ccccc2)(c2ccccc2)c2ccccc2)n1 — GI50: 380 nM
COc1cc2c(OC)nc3c4cc5c(cc4cc(OCCN4CCCC4)c3c2cc1OC)OCO5 — GI50 (MTT; 72 h): 64000 nM
Cc1c(OCC(F)(F)F)ccnc1COc1ccc(NC(=O)Nc2cccc(C(F)(F)F)c2)cc1 — IC50 (MTT; 72 h): 5430 nM
COc1cc(CNC(=O)C[C@H](C)CCC=C(C)C)ccc1OCc1cn(-c2ccc(Cl)cc2)nn1 — inhibition (SRB; 10 µM): 41%
COc1ccc(NCC(=O)Nc2c(C#N)sc(Nc3ccccc3)c2C(=O)Nc2ccc(OC)cc2)cc1 — viability (SRB; 10 nM, 48 h): 82.6%
COc1ccc(C(=O)/C=C/c2ccc3c(c2)OCCO3)cc1S(N)(=O)=O — inhibition (SRB; 10 µM): 57%
COc1ccc(NC(=O)c2c(Nc3ccccc3)sc(C#N)c2NC(=O)CNc2ccc(Cl)cc2)cc1 — viability (SRB; 10 µM, 48 h): 48.6%
COc1ccc(C(=O)/C=C/c2ccc(Cl)c(Cl)c2)cc1S(N)(=O)=O — GI50 (SRB; 48 h): 1200 nM
Cc1nc2ccc(Br)cc2c(=O)n1/N=C/c1ccc(C(=O)O)cc1 — viability (LDH; 200 µg/mL, 24 h): 53.5%
COc1ccc(C(=O)/C=C/c2cccc3ccccc23)cc1S(N)(=O)=O — inhibition (SRB; 10 µM): 192%
CNC(=O)c1cc(Oc2ccc(NC(=O)Nc3ccc(Cl)c(C(F)(F)F)c3)cc2)ccn1 — viability (SRB; 1 µM, 48 h): 46.6%
COc1ccc(C(=O)/C=C/c2cc3c(cc2Br)OCO3)cc1S(N)(=O)=O — inhibition (SRB; 10 µM): 198%
CCc1ccc(/C=N/n2c(C)nc3ccc(C)cc3c2=O)s1 — viability (LDH; 200 µg/mL, 24 h): 86.5%
COc1cc2c(OC)nc3c4cc5c(cc4cc(OCCCN4CC=CC4)c3c2cc1OC)OCO5 — GI50 (MTT; 72 h): 1300 nM
COc1cc(NCC(=O)Nn2c(C)nc3ccc(Cl)cc3c2=O)cc(OC)c1OC — viability (LDH; 200 µg/mL, 24 h): 54.5%
COc1ccc(C(=O)/C=C/c2ccc3ccccc3c2)cc1S(N)(=O)=O — inhibition (SRB; 10 µM): 198%
COc1ccc(NC(=O)c2c(Nc3ccccc3)sc(C(=O)NN=Cc3ccc(OC)c(O)c3)c2NC(C)=O)cc1 — viability (SRB; 10 nM, 48 h): 83.7%
COc1cc2c(OC)nc3c4cc5c(cc4cc(OCCCN4CCC(N6CCCCC6)CC4)c3c2cc1OC)OCO5 — GI50 (MTT; 72 h): 5700 nM
COc1ccc(NC(=O)c2c(Nc3ccccc3)sc(C(=O)NN=Cc3cc(OC)c(OC)c(OC)c3)c2NC(C)=O)cc1 — viability (SRB; 100 µM, 48 h): 43.2%
COc1ccc(C(=O)/C=C/c2ccccc2Br)cc1S(N)(=O)=O — GI50 (SRB; 48 h): 1500 nM
COc1ccc(C=NNC(=O)c2sc(Nc3ccccc3)c(C(=O)Nc3ccc(OC)cc3)c2NC(C)=O)cc1 — viability (SRB; 10 µM, 48 h): 46.8%
COc1cc2c(OC)nc3c4cc5c(cc4cc(O)c3c2cc1OC)OCO5 — GI50 (MTT; 72 h): 5700 nM
COc1ccc(C(=O)/C=C/c2cccc(Cl)c2)cc1S(N)(=O)=O — GI50 (SRB; 48 h): 1200 nM
COc1ccc(NC(=O)c2c(Nc3ccccc3)sc(C(=O)NN=Cc3ccc(Cl)cc3)c2NC(C)=O)cc1 — viability (SRB; 10 nM, 48 h): 95.1%
COc1ccccc1/C=C/C(=O)c1ccc(OC)c(S(N)(=O)=O)c1 — GI50 (SRB; 48 h): 2500 nM
COc1ccc(NC(=O)c2c(Nc3ccccc3)sc(C#N)c2NC(=O)CNc2ccc(OC)c(OC)c2)cc1 — viability (SRB; 10 µM, 48 h): 53.6%
